This note sets out measurements from article PMC3153576 (Biochemistry, 2011).

Common to all, as to assay type: binding
Test [1] addresses T1, PRMT1-SAH complex (Rattus norvegicus, UniProt Q63009). Kind of test: Stopped-flow dissociation from PRMT1-SAH. Conditions: 100 μM SAH. A digest of the protocol: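 Trapping experiment using rat His-PRMT1. 0.4 μM fluorescein-labelled H4 peptide (H4FLme1 or H4FLme2) was premixed with 2 μM PRMT1 and 100 μM SAH, then rapidly mixed with 50 μM unlabelled H4(1–20). Fluorescence recovery read at ex 495 nm, 510 nm long-pass emission; 4–6 injections averaged; double-exponential fit.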

The target in test [2] is PRMT1 (Rattus norvegicus, UniProt Q63009). Kind of test: Stopped-flow dissociation from PRMT1. The following applies: compared with second phase in methylation course.
PRMT1, sequence (Q63009 whole entry): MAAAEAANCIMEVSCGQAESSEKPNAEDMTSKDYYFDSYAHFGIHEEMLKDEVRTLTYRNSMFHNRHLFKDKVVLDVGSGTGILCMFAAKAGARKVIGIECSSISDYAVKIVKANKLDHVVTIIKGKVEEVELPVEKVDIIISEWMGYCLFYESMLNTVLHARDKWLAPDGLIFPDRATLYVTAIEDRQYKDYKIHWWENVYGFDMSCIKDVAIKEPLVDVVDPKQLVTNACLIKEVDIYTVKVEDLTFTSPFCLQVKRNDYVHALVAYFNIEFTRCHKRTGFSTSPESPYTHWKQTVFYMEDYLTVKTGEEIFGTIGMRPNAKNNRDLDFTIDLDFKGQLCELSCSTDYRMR
Test [3] concerns the target T1, PRMT1-SAH complex. Description: Stopped-flow association with PRMT1-SAH. The method, boiled down:
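His-tagged rat PRMT1 expressed in E. coli and Ni-resin purified. PRMT1 (2, 4, 6 μM) was preincubated with 100 μM SAH, then rapidly mixed with 0.4 μM fluorescein-labelled H4 peptide. Fluorescence quench read at ex 495 nm, 510 nm long-pass emission; 4–6 shots averaged. Traces fit double-exponential; kobs versus PRMT1 fit to two-step model for k1, k−1, k2, k−2.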

T1 sequence (Q63009 whole entry, one chain of several): as the sequence (Q63009 whole entry) above

Take “Ac-SGRme1GKGGKGDpr(FL)GKGGAKRHRK [H4FLme1]”: in test [1], the “koff from PRMT1-SAH relative to apo-PRMT1” value was “about three-fold lower”. Further, the “Dissociation rate constant relative to slow-phase (methylation) rate constants” value in test [2] is “several thousand-fold larger”. The “Observed first-order rate constant for binding (kobs)” value in test [3] (2 μM PRMT1 in presence of the cofactor) is 248 ± 3 s⁻¹. Moreover, the “Association rate constant with PRMT1-SAH relative to apo PRMT1” value in test [3] (100 μM SAH) was “two-fold higher”. Moreover, the “k2 + k−2 (plateau of the slow phase)” value in test [3] (two-step binding model (eq 5), 100 μM SAH, 30°C) was 36 ± 2 s⁻¹.
In the case of “Ac-SGRme2GKGGKGDpr(FL)GKGGAKRHRK [H4FLme2]”, in test [2], the “Dissociation rate constant relative to slow-phase (methylation) rate constants” value is on record as “several thousand-fold larger”.
